This note sets out measurements from ChEMBL document CHEMBL2321690, “New betulinic acid derivatives for bevirimat-resistant human immunodeficiency virus type-1” (J Med Chem, 2013).

SMILES strings stand for the structures.

Data set [1] relates to MT4. Briefly: Cytotoxicity against human MT4 cells for 4 days. Type of data set: cell-based. The settings on record: mt4, 96 h. In a few lines: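 MT4 cells cultured with various compound concentrations for 4 days. Viability read by a CytoTox-Glo luminescent cytotoxicity assay. CC50 is the concentration reducing viable cells by 50%.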
The test system of data set [2] is Human immunodeficiency virus 1. In words: Antiviral activity against 0.001 MOI bevirimat-resistant Human immunodeficiency virus 1 NL4-3 harboring gag V370A mutant infected in human MT4 cells assessed as inhibition of viral replication measured 4 days post infection by ELISA. The class given is functional, organism-based. The settings on record: Human immunodeficiency virus 1, NL4-3, MT4, 96 h. In a few lines: (§1)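 Mutations introduced into pNL4-3 by site-directed mutagenesis. MT4 cells infected with wild-type NL4-3 or resistant variant at 0.001 TCID50/cell in presence of graded compound concentrations. Supernatant p24 measured by ELISA on day 4 post-infection. IC50 is the concentration reducing p24 by 50%, reported as mean ± SD with the number of tests given per value.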
A general note: ELISA stands for enzyme-linked immunosorbent assay.

Data set [3] has as its system Human immunodeficiency virus 1. In words: Antiviral activity against 0.001 MOI wild type Human immunodeficiency virus 1 NL4-3 infected in human MT4 cells assessed as inhibition of viral replication measured 4 days post infection by ELISA. The class given is functional, organism-based. As to conditions: Human immunodeficiency virus 1, NL4-3, MT4, 96 h. In outline: as §1

As for `C=C(C)[C@@H]1CC[C@]2(C(=O)NCCCCCCCNC(=O)[C@H](CCC(N)=O)NC(=O)OC(C)(C)C)CC[C@]3(C)[C@H](CC[C@@H]4[C@@]5(C)CC[C@H](OC(=O)CC(C)(C)C(=O)O)C(C)(C)[C@@H]5CC[C@]43C)[C@@H]12`, in data set [1], the CC50 (usually the concentration at which the toxic effect on the cells reaches its halfway point) is greater than 10000 nM. Besides, the IC50 (usually the concentration that inhibits the measured activity by half) amounted to 2600 nM in data set [2] and 10 nM in data set [3].
For `C=C(C)[C@@H]1CC[C@]2(C(=O)NCCCCCCCCCNC(=O)CNC(=O)OC(C)(C)C)CC[C@]3(C)[C@H](CC[C@@H]4[C@@]5(C)CC[C@H](OC(=O)CC(C)(C)C(=O)O)C(C)(C)[C@@H]5CC[C@]43C)[C@@H]12`, in that order: greater than 10000 nM, 1040 nM and 20 nM.
For `C=C(C)[C@@H]1CC[C@]2(C(=O)NCCCCCCCNC(=O)[C@H](C)NC(=O)OC(C)(C)C)CC[C@]3(C)[C@H](CC[C@@H]4[C@@]5(C)CC[C@H](OC(=O)CC(C)(C)C(=O)O)C(C)(C)[C@@H]5CC[C@]43C)[C@@H]12`, in that order: 7900 nM, 370 nM and 10 nM.
In the same order, the values of `C=C(C)[C@@H]1CC[C@]2(C(=O)N3CCN(CCCCC(=O)O)CC3)CC[C@]3(C)[C@H](CC[C@@H]4[C@@]5(C)CC[C@H](OC(=O)CC(C)(C)C(=O)O)C(C)(C)[C@@H]5CC[C@]43C)[C@@H]12` are greater than 10000 nM, greater than 3300 nM and 6 nM.
In data set [1], `C=C(C)[C@@H]1CC[C@]2(C(=O)NCCCCCCCCCNC(=O)[C@H](CCC(N)=O)NC(=O)OC(C)(C)C)CC[C@]3(C)[C@H](CC[C@@H]4[C@@]5(C)CC[C@H](OC(=O)CC(C)(C)C(=O)O)C(C)(C)[C@@H]5CC[C@]43C)[C@@H]12` showed a CC50 greater than 10000 nM. Also, the IC50 in data set [2] was found to be 1200 nM; in data set [3], 20 nM.
In the same order, the values of `C=C(C)[C@@H]1CC[C@]2(C(=O)NCCCCCCCCNC(=O)[C@@H](NC(=O)OC(C)(C)C)C(C)C)CC[C@]3(C)[C@H](CC[C@@H]4[C@@]5(C)CC[C@H](OC(=O)CC(C)(C)C(=O)O)C(C)(C)[C@@H]5CC[C@]43C)[C@@H]12` are greater than 10000 nM, 330 nM and 150 nM.
For `C=C(C)[C@@H]1CC[C@]2(C(=O)NCCCCCCCCNC(=O)[C@H](CCC#N)NC(=O)OC(C)(C)C)CC[C@]3(C)[C@H](CC[C@@H]4[C@@]5(C)CC[C@H](OC(=O)CC(C)(C)C(=O)O)C(C)(C)[C@@H]5CC[C@]43C)[C@@H]12`, in that order: greater than 10000 nM, 330 nM and 30 nM.
For `C=C(C)[C@@H]1CC[C@]2(C(=O)NCCCCCCCCC(=O)N[C@@H](CCC(=O)OC)C(=O)OC)CC[C@]3(C)[C@H](CC[C@@H]4[C@@]5(C)CC[C@H](OC(=O)CC(C)(C)C(=O)O)C(C)(C)[C@@H]5CC[C@]43C)[C@@H]12`, in that order: greater than 10000 nM, 2160 nM and 180 nM.
Regarding `C=C(C)[C@@H]1CC[C@]2(C(=O)NCCCCCCC(=O)N[C@@H](CCC(N)=O)C(=O)OC)CC[C@]3(C)[C@H](CC[C@@H]4[C@@]5(C)CC[C@H](OC(=O)CC(C)(C)C(=O)O)C(C)(C)[C@@H]5CC[C@]43C)[C@@H]12`, in data set [1], the CC50 is greater than 10000 nM. In addition, the IC50 in data set [2] turned out to be 2460 nM; in data set [3], 50 nM.
On to `C=C(C)[C@@H]1CC[C@]2(C(=O)NCCCCCCCCC(=O)N[C@@H](CCC(N)=O)C(=O)OC(C)(C)C)CC[C@]3(C)[C@H](CC[C@@H]4[C@@]5(C)CC[C@H](OC(=O)CC(C)(C)C(=O)O)C(C)(C)[C@@H]5CC[C@]43C)[C@@H]12`, for which the CC50 in data set [1] is greater than 10000 nM. Also, the IC50 in data set [2] came out at 810 nM; in data set [3], 10 nM.
In the same order, the values of `C=C(C)[C@@H]1CC[C@]2(C(=O)NCCCCCCCC(=O)N[C@@H](CCC(N)=O)C(=O)OC)CC[C@]3(C)[C@H](CC[C@@H]4[C@@]5(C)CC[C@H](OC(=O)CC(C)(C)C(=O)O)C(C)(C)[C@@H]5CC[C@]43C)[C@@H]12` are greater than 10000 nM, greater than 5000 nM and 50 nM.
For `C=C(C)[C@@H]1CC[C@]2(C(=O)NCCCCCCCCCNC(=O)[C@H](CC(N)=O)NC(=O)OC(C)(C)C)CC[C@]3(C)[C@H](CC[C@@H]4[C@@]5(C)CC[C@H](OC(=O)CC(C)(C)C(=O)O)C(C)(C)[C@@H]5CC[C@]43C)[C@@H]12`, in that order: 8300 nM, 340 nM and 40 nM.
In the same order, the values of `C=C(C)[C@@H]1CC[C@]2(C(=O)NCCCCCCCCC(=O)NCC(=O)OC)CC[C@]3(C)[C@H](CC[C@@H]4[C@@]5(C)CC[C@H](OC(=O)CC(C)(C)C(=O)O)C(C)(C)[C@@H]5CC[C@]43C)[C@@H]12` are greater than 10000 nM, 1510 nM and 10 nM.
In data set [1], `C=C(C)[C@@H]1CC[C@]2(C(=O)NCCCCCCCCNC(=O)[C@H](CCC(N)=O)NC(=O)OC(C)(C)C)CC[C@]3(C)[C@H](CC[C@@H]4[C@@]5(C)CC[C@H](OC(=O)CC(C)(C)C(=O)O)C(C)(C)[C@@H]5CC[C@]43C)[C@@H]12` returned a CC50 greater than 10000 nM. For the same compound, the IC50 turned out to be 360 nM in data set [2] and 30 nM in data set [3].
For `C=C(C)[C@@H]1CC[C@]2(C(=O)NCCCCCCCCC(=O)N[C@@H](Cc3ccccc3)C(=O)OC)CC[C@]3(C)[C@H](CC[C@@H]4[C@@]5(C)CC[C@H](OC(=O)CC(C)(C)C(=O)O)C(C)(C)[C@@H]5CC[C@]43C)[C@@H]12`, in that order: greater than 10000 nM, 1290 nM and 70 nM.
For `C=C(C)[C@@H]1CC[C@]2(C(=O)NCCCCCCCCC(=O)N[C@@H](C)C(=O)OC)CC[C@]3(C)[C@H](CC[C@@H]4[C@@]5(C)CC[C@H](OC(=O)CC(C)(C)C(=O)O)C(C)(C)[C@@H]5CC[C@]43C)[C@@H]12`, in that order: greater than 10000 nM, 420 nM and 10 nM.
For `C=C(C)[C@@H]1CC[C@]2(C(=O)NCCCCCCCCC(=O)NCC(=O)O)CC[C@]3(C)[C@H](CC[C@@H]4[C@@]5(C)CC[C@H](OC(=O)CC(C)(C)C(=O)O)C(C)(C)[C@@H]5CC[C@]43C)[C@@H]12`, in that order: greater than 10000 nM, 480 nM and 40 nM.
Consider `C=C(C)[C@@H]1CC[C@]2(C(=O)NCCCCCCCCC(=O)NCC#N)CC[C@]3(C)[C@H](CC[C@@H]4[C@@]5(C)CC[C@H](OC(=O)CC(C)(C)C(=O)O)C(C)(C)[C@@H]5CC[C@]43C)[C@@H]12`, for which, in data set [1], half-maximal cytotoxicity (CC50) was put at 6490 nM. Also, the figures for the half-maximal inhibitory concentration (IC50) in data set [2] and in data set [3] were 460 nM and 30 nM, respectively.
In the same order, the values of `C=C(C)[C@@H]1CC[C@]2(C(=O)NCCCCCCCCC(=O)NCCC#N)CC[C@]3(C)[C@H](CC[C@@H]4[C@@]5(C)CC[C@H](OC(=O)CC(C)(C)C(=O)O)C(C)(C)[C@@H]5CC[C@]43C)[C@@H]12` are greater than 10000 nM, 330 nM and 150 nM.
For `C=C(C)[C@@H]1CC[C@]2(C(=O)NCCCCCCCCCC(=O)N[C@@H](CCC(N)=O)C(=O)OC)CC[C@]3(C)[C@H](CC[C@@H]4[C@@]5(C)CC[C@H](OC(=O)CC(C)(C)C(=O)O)C(C)(C)[C@@H]5CC[C@]43C)[C@@H]12`, in that order: greater than 10000 nM, 700 nM and 100 nM.
For `C=C(C)[C@@H]1CC[C@]2(C(=O)NCCCCCCCCNC(=O)[C@H](C)NC(=O)OC(C)(C)C)CC[C@]3(C)[C@H](CC[C@@H]4[C@@]5(C)CC[C@H](OC(=O)CC(C)(C)C(=O)O)C(C)(C)[C@@H]5CC[C@]43C)[C@@H]12`, in that order: greater than 10000 nM, 920 nM and 20 nM.
For `C=C(C)[C@@H]1CC[C@]2(C(=O)NCCCCCCCCC(=O)N[C@H](C(=O)OC)C(C)C)CC[C@]3(C)[C@H](CC[C@@H]4[C@@]5(C)CC[C@H](OC(=O)CC(C)(C)C(=O)O)C(C)(C)[C@@H]5CC[C@]43C)[C@@H]12`, the CC50 in data set [1] was greater than 10000 nM. Also, the results for the IC50 in data set [2] and in data set [3] were 1240 nM and 10 nM, respectively.
For `C=C(C)[C@@H]1CC[C@]2(C(=O)NCCCCCCCCC(=O)N3CCC[C@H]3C(=O)OC)CC[C@]3(C)[C@H](CC[C@@H]4[C@@]5(C)CC[C@H](OC(=O)CC(C)(C)C(=O)O)C(C)(C)[C@@H]5CC[C@]43C)[C@@H]12`, in that order: greater than 10000 nM, 880 nM and 100 nM.
For `C=C(C)[C@@H]1CC[C@]2(C(=O)NCCCCCCCCC(=O)N[C@@H](CCC(N)=O)C(=O)OCc3ccccc3)CC[C@]3(C)[C@H](CC[C@@H]4[C@@]5(C)CC[C@H](OC(=O)CC(C)(C)C(=O)O)C(C)(C)[C@@H]5CC[C@]43C)[C@@H]12`, in that order: greater than 10000 nM, 2540 nM and 40 nM.
In the same order, the values of `C=C(C)[C@@H]1CC[C@]2(C(=O)NCCCCCCCCC(=O)N[C@H](C(=O)OC)[C@@H](C)CC)CC[C@]3(C)[C@H](CC[C@@H]4[C@@]5(C)CC[C@H](OC(=O)CC(C)(C)C(=O)O)C(C)(C)[C@@H]5CC[C@]43C)[C@@H]12` are greater than 10000 nM, 2780 nM and 40 nM.
